Measured values as given in ChEMBL document CHEMBL1641456, “Design, synthesis, and pharmacological evaluation of azetedine and pyrrolidine derivatives as dual norepinephrine reuptake inhibitors and 5-HT(1A) partial agonists” (Bioorg Med Chem Lett, 2011).

Legend:
[1] = target: T1, Sodium-dependent noradrenaline transporter (Homo sapiens, UniProt P23975); assay: Displacement of [3H]nisoxetine from human NET by scintillation proximity assay
Summary of the method: (§1)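 Human transporter binding by scintillation proximity assay: inhibition of [³H]nisoxetine (NET), [³H]WIN 35,428 (DAT) or [³H]citalopram (SERT) binding measured. Ki values are the mean of at least two experiments, each run in duplicate.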

[2] = target: Sodium-dependent dopamine transporter (Homo sapiens, UniProt Q01959); assay: Displacement of [3H]WIN-35,428 from human DAT by scintillation proximity assay; summary of the method: as §1
[3] = target: Sodium-dependent serotonin transporter (Homo sapiens, UniProt P31645); assay: Displacement of [3H]citalopram from human SERT by scintillation proximity assay; summary of the method: as §1
[4] = target: T2, 5-hydroxytryptamine receptor 1A (Homo sapiens, UniProt P08908); assay: Displacement of [3H]8-OH-DPAT from human cloned 5HT1A receptor by liquid scintillation spectrophotometry
T2 sequence (P08908 whole entry): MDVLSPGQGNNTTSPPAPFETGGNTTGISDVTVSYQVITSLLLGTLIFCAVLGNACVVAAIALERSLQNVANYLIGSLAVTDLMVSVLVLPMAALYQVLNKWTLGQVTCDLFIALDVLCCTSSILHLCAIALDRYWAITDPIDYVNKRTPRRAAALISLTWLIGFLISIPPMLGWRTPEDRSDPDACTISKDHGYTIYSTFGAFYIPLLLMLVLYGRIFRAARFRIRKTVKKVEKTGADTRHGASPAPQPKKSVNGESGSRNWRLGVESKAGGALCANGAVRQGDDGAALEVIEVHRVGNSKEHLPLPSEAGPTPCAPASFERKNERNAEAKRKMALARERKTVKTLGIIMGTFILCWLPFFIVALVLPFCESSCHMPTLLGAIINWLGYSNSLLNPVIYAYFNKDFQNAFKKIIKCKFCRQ

Rattus norvegicus [5] = assay: In vivo 5HT1A receptor occupancy in rat brain at 10 mg/kg, sc after 1 hr; type: functional; conditions: route subcutaneous
Summary of the method: (§2)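 Ex vivo receptor occupancy of NET and 5-HT1A in rat brain, collected 1 h after 10 mg/kg subcutaneous dosing.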

Rattus norvegicus [6] = assay: In vivo NET occupancy in rat brain at 10 mg/kg, sc after 1 hr; type: functional; conditions: route subcutaneous; summary of the method: as §2
Rattus norvegicus [7] = assay: In vivo 5HT1A receptor occupancy in sc dosed rat brain; type: functional
Summary of the method: (§3)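 Ex vivo NET and 5-HT1A occupancy in rat brain from a subcutaneous dose–response, read 1 h post-dose. ID50 derived from the dose–response. For 5-HT1A, the dose giving 10% receptor occupancy was also determined.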

Rattus norvegicus [8] = assay: In vivo NET occupancy in sc dosed rat brain; type: functional; conditions: read-out: ID50 (the source's name); summary of the method: as §3
[9] = Cmax in dog at 5 mg/kg, po after 1 hr; type: ADME, organism-based, Canis lupus familiaris; design: dose 5 mg/kg, route oral; conditions: in vivo
[10] = Tmax in dog at 5 mg/kg, po; type: ADME, organism-based, Canis lupus familiaris; design: dose 5 mg/kg, route oral; conditions: in vivo
[11] = AUC ( 0 to 24 hrs) in dog at 5 mg/kg, po after 1 hr; type: ADME, organism-based, Canis lupus familiaris; design: time < 24 hr, dose 5 mg/kg, route oral; conditions: plasma
[12] = Half life in dog at 5 mg/kg, po; type: ADME, organism-based, Canis lupus familiaris; design: dose 5 mg/kg, route oral; conditions: in vivo
[13] = Drug level in rat brain at 10 mg/kg, sc after 1 hr; type: ADME, organism-based; design: dose 10 mg/kg, route subcutaneous; conditions: read-out: Drug uptake
Summary of the method: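 Rats dosed subcutaneously at 10 mg/kg; total brain drug concentration measured 1 h post-dose. Reported as mean with SEM, n = 4.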

[14] = target: T2, 5-hydroxytryptamine receptor 1A; assay: Agonist activity at 5HT1A receptor by GTPgammaS binding assay; type: functional
[15] = target: T1, Sodium-dependent noradrenaline transporter; assay: […] at human cloned NET expressed in HEK293 cells by FLIPR assay; type: functional, cell-based

Sequence of Sodium-dependent dopamine transporter (Q01959 whole entry): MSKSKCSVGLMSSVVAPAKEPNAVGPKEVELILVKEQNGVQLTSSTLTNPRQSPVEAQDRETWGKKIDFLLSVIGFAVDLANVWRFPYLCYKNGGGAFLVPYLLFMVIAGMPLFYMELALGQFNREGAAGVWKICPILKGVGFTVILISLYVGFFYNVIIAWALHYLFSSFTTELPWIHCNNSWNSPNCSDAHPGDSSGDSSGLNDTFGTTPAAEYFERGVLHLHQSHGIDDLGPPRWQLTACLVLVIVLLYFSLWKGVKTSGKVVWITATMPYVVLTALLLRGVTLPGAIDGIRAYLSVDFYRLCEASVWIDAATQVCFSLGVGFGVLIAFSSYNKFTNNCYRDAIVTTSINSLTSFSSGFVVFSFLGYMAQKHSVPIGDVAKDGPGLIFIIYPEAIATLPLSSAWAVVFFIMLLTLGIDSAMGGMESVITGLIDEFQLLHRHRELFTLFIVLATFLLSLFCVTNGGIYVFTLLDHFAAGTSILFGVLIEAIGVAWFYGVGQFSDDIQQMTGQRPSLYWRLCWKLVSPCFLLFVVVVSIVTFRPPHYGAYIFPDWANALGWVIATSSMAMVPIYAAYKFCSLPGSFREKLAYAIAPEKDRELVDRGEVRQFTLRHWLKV
Sequence of Sodium-dependent serotonin transporter (P31645 whole entry): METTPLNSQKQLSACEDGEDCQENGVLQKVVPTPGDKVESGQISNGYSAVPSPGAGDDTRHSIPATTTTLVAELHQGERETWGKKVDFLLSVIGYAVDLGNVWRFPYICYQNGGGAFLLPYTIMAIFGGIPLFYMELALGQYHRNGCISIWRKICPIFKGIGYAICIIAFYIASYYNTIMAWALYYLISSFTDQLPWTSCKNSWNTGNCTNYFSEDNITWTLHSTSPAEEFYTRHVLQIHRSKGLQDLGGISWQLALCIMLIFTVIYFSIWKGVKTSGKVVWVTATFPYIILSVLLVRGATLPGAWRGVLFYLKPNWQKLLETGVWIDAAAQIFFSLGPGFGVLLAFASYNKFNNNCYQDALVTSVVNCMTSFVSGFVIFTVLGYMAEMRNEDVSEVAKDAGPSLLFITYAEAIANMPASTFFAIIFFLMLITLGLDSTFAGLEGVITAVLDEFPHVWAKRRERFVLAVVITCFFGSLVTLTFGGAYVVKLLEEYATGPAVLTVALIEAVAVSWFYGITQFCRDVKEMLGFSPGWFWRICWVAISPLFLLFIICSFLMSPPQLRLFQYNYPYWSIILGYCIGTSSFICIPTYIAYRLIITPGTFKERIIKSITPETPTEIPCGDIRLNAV
T1 sequence (P23975 whole entry): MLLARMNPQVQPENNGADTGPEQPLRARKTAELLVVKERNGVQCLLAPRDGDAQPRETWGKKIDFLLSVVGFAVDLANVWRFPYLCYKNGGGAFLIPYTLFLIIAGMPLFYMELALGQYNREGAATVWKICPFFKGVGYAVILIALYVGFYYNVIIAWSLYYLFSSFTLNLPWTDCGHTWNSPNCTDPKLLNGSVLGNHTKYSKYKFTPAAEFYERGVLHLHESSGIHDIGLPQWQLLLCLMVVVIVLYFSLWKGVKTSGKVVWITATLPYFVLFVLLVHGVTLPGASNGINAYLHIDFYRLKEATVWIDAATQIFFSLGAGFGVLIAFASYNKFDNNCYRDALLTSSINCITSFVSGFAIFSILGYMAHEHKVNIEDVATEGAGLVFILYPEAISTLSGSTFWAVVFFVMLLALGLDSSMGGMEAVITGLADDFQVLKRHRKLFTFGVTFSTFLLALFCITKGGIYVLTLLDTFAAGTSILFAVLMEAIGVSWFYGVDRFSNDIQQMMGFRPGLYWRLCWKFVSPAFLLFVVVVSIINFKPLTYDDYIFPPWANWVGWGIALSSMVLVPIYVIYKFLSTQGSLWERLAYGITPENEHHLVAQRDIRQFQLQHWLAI

| SMILES | Ki [1] [nM] | Ki [2] [nM] | Ki [3] [nM] | Ki [4] [nM] | also measured |
| --- | --- | --- | --- | --- | --- |
| c1ccc(Oc2ccccc2OC2CNC2)cc1 | 1640 | 2090 | 2670 | 57 | – |
| Fc1ccccc1Oc1ccccc1OC1CNC1 | 528 | 2040 | > 4710 | 22 | – |
| Fc1ccccc1Oc1cccc(F)c1OC1CNC1 | 507 | > 4860 | > 4710 | 12 | – |
| Fc1cccc(F)c1Oc1cccc(F)c1OC1CNC1 | 482 | > 6410 | > 4620 | < 3 | – |
| Cc1cccc(Cl)c1Oc1cccc(F)c1OC1CNC1 | 433 | > 6410 | > 4610 | 16 | – |
| Fc1ccccc1Oc1ccccc1OC1CCNCC1 | 1000 | 4510 | > 4710 | 693 | – |
| Fc1ccccc1Oc1cccc(F)c1OC1CCNCC1 | 489 | 2190 | > 4650 | 30 | – |
| Fc1ccccc1Oc1cccc(F)c1OC1CCCNC1 (centres undefined) | 1950 | > 5590 | > 4710 | 90 | – |
| Fc1ccccc1Oc1ccccc1OC1CCNC1 (centres undefined) | 1350 | > 6220 | > 4710 | 193 | – |
| Fc1ccccc1Oc1cccc(F)c1OC1CCNC1 (centres undefined) | 1020 | 3880 | > 4710 | 8 | – |
| Fc1cccc(Cl)c1Oc1cccc(F)c1O[C@H]1CCNC1 | 1010 | > 5870 | > 4530 | – | – |
| Fc1cccc(Cl)c1Oc1ncccc1OC1CCNC1 (centres undefined) | 1140 | > 4620 | > 6130 | 203 | – |
| Fc1ccccc1Oc1cccc(F)c1C1CCNCC1 | – | – | – | – | Activity (Rattus norvegicus [5]): 62%; Activity (Rattus norvegicus [6]): 80%; concentration at 1 h [13]: 2230 ng/mL |

Continued, in another order:

| Ki [1] [nM] | Ki [2] [nM] | Ki [3] [nM] | Ki [4] [nM] | SMILES | also measured |
| --- | --- | --- | --- | --- | --- |
| 198 | 4700 | 1710 | 14 | Fc1cccc(Oc2ccccc2Cl)c1OC1CNC1 | – |
| 138 | > 6460 | > 4900 | 1 | Fc1cccc(Cl)c1Oc1cccc(F)c1OC1CNC1 | Activity (Rattus norvegicus [5]): 81%; Activity (Rattus norvegicus [6]): 87%; ID10 (Rattus norvegicus [7]): < 1 mg/kg; ED50 (Rattus norvegicus [8]): 1.2 mg/kg; Cmax [9]: 919 ng/mL; Tmax [10]: 1 h; AUC(0-t) at 24 h [11]: 3480 ng·h/mL; half-life [12]: 2.35 h; concentration at 1 h [13]: 5900 ng/mL; EC50 [14]: 197 nM; EC50 [15]: 28 nM |
| 116 | > 6460 | 1160 | 3 | Cc1cccc(F)c1Oc1cccc(F)c1OC1CNC1 | Activity (Rattus norvegicus [5]): 76%; Activity (Rattus norvegicus [6]): 84%; Cmax [9]: 525 ng/mL; Tmax [10]: 1 h; AUC(0-t) at 24 h [11]: 2800 ng·h/mL; half-life [12]: 3.01 h; concentration at 1 h [13]: 5690 ng/mL; EC50 [14]: 225 nM; EC50 [15]: 239 nM |
| 164 | > 5940 | > 4620 | 6 | Fc1cccc(Oc2c(Cl)cccc2Cl)c1OC1CNC1 | – |
| 374 | 312 | 94 | 16 | Fc1cccc(Oc2cccc(Cl)c2Cl)c1OC1CNC1 | – |
| 218 | > 6370 | 2040 | 8 | Fc1cccc(Cl)c1Oc1cccc(F)c1OC1CCNCC1 | – |
| 323 | > 6460 | 3250 | 4 | Cc1cccc(F)c1Oc1cccc(F)c1OC1CCNCC1 | – |
| 192 | 2030 | 2230 | 19 | Fc1cccc(Oc2ccccc2Cl)c1OC1CCNC1 (centres undefined) | – |
| 328 | > 6460 | > 4690 | 4 | Cc1cccc(F)c1Oc1cccc(F)c1OC1CCNC1 (centres undefined) | – |
| 226 | > 6460 | > 4900 | – | Fc1cccc(Cl)c1Oc1cccc(F)c1OC1CCNC1 (centres undefined) | Activity (Rattus norvegicus [5]): 73%; Activity (Rattus norvegicus [6]): 54%; concentration at 1 h [13]: 5620 ng/mL; EC50 [15]: 97 nM |
| 110 | > 5870 | > 4530 | – | Fc1cccc(Cl)c1Oc1cccc(F)c1O[C@@H]1CCNC1 | Cmax [9]: 146 ng/mL; Tmax [10]: 1 h; AUC(0-t) at 24 h [11]: 560 ng·h/mL; half-life [12]: 1.85 h |
| 73 | > 4260 | > 6280 | 64 | Fc1cccc(Cl)c1Oc1ncccc1OC1CNC1 | – |
